Test results published in ChEMBL document CHEMBL4043294, “Chemogenomic Profiling of Human and Microbial FK506-Binding Proteins” (J Med Chem, 2018).
Activity calls are given as the source filed them. No cut-off for these calls is given here.

Assays:
[1] = target: Peptidyl-prolyl cis-trans isomerase FKBP1A (Homo sapiens, UniProt P62942); experiment: (§1) Displacement of 5-(3-(4-(((5S,6S)-10-(3,5-dichlorophenylsulfonyl)-2-oxo-5-vinyl-3,10-diazabicyclo[4.3.1]decan-3-yl)methyl)-1H-1,2,3-triazol-1-yl)propylcarbamoyl)-2-(6-(dimethylamino)-3-(dimethyliminio)-3,10-dihydroanthracen-9-yl)benzoate from human FKBP12 after 30 mins by fluorescence polarization assay
Chain of Peptidyl-prolyl cis-trans isomerase FKBP1A (P62942 whole entry): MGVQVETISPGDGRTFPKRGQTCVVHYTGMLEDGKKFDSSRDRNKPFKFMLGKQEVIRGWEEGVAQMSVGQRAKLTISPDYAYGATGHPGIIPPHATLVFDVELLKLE
In short: (§2)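 Competitive fluorescence polarization against a TAMRA-labelled tracer in 20 mM NaCl, 20 mM HEPES pH 8.0, 0.002% Tween20. Ligand serially diluted 1:1 in DMSO, then diluted 50-fold into tracer-containing buffer and added to protein. Equilibrated 30 min at room temperature before polarization read. Competition curves fitted.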

[2] = as §1, with “Candida albicans” for “human”; in short: as §2
[3] = target: Peptidyl-prolyl cis-trans isomerase FKBP1B (Homo sapiens, UniProt P68106); experiment: as §1, with “FKBP12.6” for “FKBP12”
Chain of Peptidyl-prolyl cis-trans isomerase FKBP1B (P68106 whole entry): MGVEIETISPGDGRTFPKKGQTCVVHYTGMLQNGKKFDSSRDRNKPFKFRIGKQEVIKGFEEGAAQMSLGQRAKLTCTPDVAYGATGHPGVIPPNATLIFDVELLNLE
In short: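 Competitive fluorescence polarization with the fluorescent tracer in 20 mM NaCl, 20 mM HEPES pH 8.0, 0.002% Tween20. Ligand is serially diluted 1:1 in DMSO, then 1:50 into tracer-containing buffer. This mix is added to protein at 1.11× final concentration (protein:mix 45:5). After 30 min at room temperature to reach equilibrium, polarization is read and competition curves are fitted.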

[4] = target: T1, Peptidyl-prolyl cis-trans isomerase FKBP2 (Homo sapiens, UniProt P26885); experiment: as §1, with “FKBP13” for “FKBP12”; in short: as §2
T1 sequence (P26885 whole entry): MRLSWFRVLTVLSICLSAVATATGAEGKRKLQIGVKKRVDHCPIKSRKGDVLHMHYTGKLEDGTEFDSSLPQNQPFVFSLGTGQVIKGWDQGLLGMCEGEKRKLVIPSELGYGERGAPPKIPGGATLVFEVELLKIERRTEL

[5] = target: T2, Peptidyl-prolyl cis-trans isomerase FKBP3 (Homo sapiens, UniProt Q00688); experiment: as §1, with “FKBP25” for “FKBP12”; in short: as §2
T2 sequence (Q00688 whole entry): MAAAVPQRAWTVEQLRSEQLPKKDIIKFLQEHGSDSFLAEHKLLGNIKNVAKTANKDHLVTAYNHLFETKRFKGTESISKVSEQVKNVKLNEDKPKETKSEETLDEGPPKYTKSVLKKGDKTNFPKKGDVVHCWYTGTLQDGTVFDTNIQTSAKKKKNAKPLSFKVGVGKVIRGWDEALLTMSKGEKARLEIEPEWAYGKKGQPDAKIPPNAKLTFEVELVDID

[6] = target: T3, Peptidyl-prolyl cis-trans isomerase FKBP5 (Homo sapiens, UniProt Q13451); experiment: as §1, with “FKBP51” for “FKBP12”; in short: as §2
T3 sequence (Q13451 whole entry): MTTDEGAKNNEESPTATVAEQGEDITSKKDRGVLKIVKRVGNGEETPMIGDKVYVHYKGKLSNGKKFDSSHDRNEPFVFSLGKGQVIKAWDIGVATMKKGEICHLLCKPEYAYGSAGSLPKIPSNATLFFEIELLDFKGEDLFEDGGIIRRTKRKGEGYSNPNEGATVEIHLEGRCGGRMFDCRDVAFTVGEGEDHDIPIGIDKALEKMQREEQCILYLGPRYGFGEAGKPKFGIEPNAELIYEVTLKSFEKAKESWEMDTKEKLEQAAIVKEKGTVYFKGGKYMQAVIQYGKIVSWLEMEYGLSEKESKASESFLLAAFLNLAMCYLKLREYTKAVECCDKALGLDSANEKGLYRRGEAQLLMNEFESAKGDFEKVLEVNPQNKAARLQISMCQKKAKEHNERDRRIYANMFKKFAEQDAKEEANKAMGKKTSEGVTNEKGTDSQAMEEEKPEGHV

[7] = target: T4, Peptidyl-prolyl cis-trans isomerase FKBP4 (Homo sapiens, UniProt Q02790); experiment: as §1, with “FKBP52” for “FKBP12”; in short: as §2
T4 sequence (Q02790 whole entry): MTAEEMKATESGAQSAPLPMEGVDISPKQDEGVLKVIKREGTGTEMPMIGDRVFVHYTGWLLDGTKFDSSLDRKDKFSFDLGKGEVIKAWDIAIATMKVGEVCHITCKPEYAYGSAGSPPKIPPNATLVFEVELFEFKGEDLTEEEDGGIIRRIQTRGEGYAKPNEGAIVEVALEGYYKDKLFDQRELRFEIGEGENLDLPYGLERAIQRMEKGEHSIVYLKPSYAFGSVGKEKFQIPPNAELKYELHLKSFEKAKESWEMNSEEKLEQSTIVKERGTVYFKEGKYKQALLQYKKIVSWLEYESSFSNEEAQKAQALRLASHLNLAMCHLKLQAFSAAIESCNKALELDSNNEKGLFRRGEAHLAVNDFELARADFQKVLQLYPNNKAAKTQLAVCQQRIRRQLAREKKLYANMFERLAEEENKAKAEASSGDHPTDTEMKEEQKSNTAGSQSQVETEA

[8] = system: Plasmodium falciparum; experiment: Antiparasitic activity against Plasmodium falciparum 3D7 infected in human RBC assessed as decrease in parasitemia after 60 hrs by Hoechst 33342 staining-based flow cytometric method; type: functional; conditions: for IC50: 3D7, 60 h
In short: (§3)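 Sorbitol-synchronized early-stage parasites, adjusted to 1% parasitemia at 2% hematocrit. Serial dilutions of compound in DMSO (≤0.05% per well) applied in triplicate for 60 h. Cells stained with 16.2 μM Hoechst 33342 in PBS for 20 min at room temperature. Parasitemia read by flow cytometry; IC50 estimated from dose–response curves.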

[9] = system: Legionella pneumophila; experiment: Antibacterial activity against Legionella pneumophila Corby infected in differentiated human THP1 cells assessed as bacterial growth inhibition after 24 hrs; type: functional
In short: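 THP-1 monocytes at 5 × 10^5 cells/mL were differentiated with 100 nM PMA for 2 days. L. pneumophila Corby grown 3 days on BCYE agar was added at MOI 1. After 2 h, extracellular bacteria were washed off with PBS and compound was added in medium (control 1% DMSO). At 2 and 24 h, cells were lysed with 0.1% Triton X-100 and dilutions plated on BCYE. Colonies counted after 3–4 days at 37 °C. Three independent experiments in duplicate.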

[10] = system: Plasmodium falciparum; experiment: Antiparasitic activity against multidrug-resistant Plasmodium falciparum Dd2 infected in human RBC assessed as decrease in parasitemia after 60 hrs by Hoechst 33342 staining-based flow cytometric method; type: functional; conditions: Dd2, 60 h; in short: as §3
[11] = as §1, with “[…] FKBP35” for “human FKBP12”; design: species or system Plasmodium falciparum; in short: as §2
[12] = target: Outer membrane protein MIP (Legionella pneumophila, UniProt Q70YI1); experiment: as §1, with “Legionella pneumophila Mip” for “human FKBP12”; in short: as §2
Chain of Outer membrane protein MIP (Q70YI1 21-233 limits assumed): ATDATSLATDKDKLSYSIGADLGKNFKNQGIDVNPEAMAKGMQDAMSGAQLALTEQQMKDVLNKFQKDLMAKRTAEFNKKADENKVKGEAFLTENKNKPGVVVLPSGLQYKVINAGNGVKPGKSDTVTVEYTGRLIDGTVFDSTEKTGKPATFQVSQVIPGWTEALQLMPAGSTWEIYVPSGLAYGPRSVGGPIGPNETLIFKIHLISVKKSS

[13] = target: T5, Peptidyl-prolyl cis-trans isomerase Mip (Chlamydia pneumoniae, UniProt Q9Z7P3); experiment: as §1, with “Chlamydia pneumoniae Mip” for “human FKBP12”; in short: as §2
T5 sequence (Q9Z7P3 whole entry): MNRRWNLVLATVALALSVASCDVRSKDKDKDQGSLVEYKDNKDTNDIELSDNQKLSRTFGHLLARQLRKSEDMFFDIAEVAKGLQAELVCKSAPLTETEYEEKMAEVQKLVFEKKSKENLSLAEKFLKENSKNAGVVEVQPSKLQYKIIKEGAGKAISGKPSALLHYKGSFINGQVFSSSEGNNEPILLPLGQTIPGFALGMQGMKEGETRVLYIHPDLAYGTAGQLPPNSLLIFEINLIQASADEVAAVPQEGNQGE

[14] = as §1, with “Chlamydia trachomatis Mip” for “human FKBP12”; in short: as §2
[15] = system: Chlamydia pneumoniae; experiment: Antibacterial activity against Chlamydia pneumoniae CWL029 infected in human Hep2 or HeLa cells assessed as decrease in inclusion size at 10 uM after 48 hrs by immunofluorescent staining-based assay; type: functional, cell-based
In short: (§4)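 HEp-2 or HeLa cells, 3.5 × 10^4 per well in RPMI1640 with 5% FBS, nonessential amino acids and 2 mM glutamine, grown overnight at 37 °C in 5% CO2. Inhibitor added at infection (C. pneumoniae CWL029 0.2 IFU/cell; C. trachomatis serovar D 0.5 IFU/cell). Plates centrifuged at 700g for 1 h at 35 °C, then incubated 48 h. Inclusions stained with anti-chlamydial-LPS immunofluorescence and host cells counterstained with Evans Blue. Recoverable bacteria normalized to untreated controls.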

[16] = system: Chlamydia pneumoniae; experiment: Antibacterial activity against Chlamydia pneumoniae CWL029 infected in human Hep2 or HeLa cells assessed as decrease in generation of infectious elementary bodies at 10 uM after 48 hrs by immunofluorescent staining-based assay; type: functional, cell-based; in short: as §4
[17] = system: Chlamydia trachomatis; experiment: Antibacterial activity against Chlamydia trachomatis Serovar D infected in human Hep2 or HeLa cells assessed as decrease in generation of infectious elementary bodies at 10 uM after 48 hrs by immunofluorescent staining-based assay; type: functional, cell-based; in short: as §4

C=C[C@H]1CN(CCCOC)C(=O)[C@@H]2CCC[C@H]1N2S(=O)(=O)c1cc(Cl)cc(Cl)c1
Ki [1]: 143 nM

C=C[C@H]1CN(Cc2ccccn2)C(=O)[C@@H]2CCC[C@H]1N2S(=O)(=O)c1ccc(-c2ncccn2)cc1
Ki [2]: 52 nM

COC[C@H]1CN(Cc2ccccn2)C(=O)[C@@H]2CCC[C@H]1N2S(=O)(=O)c1cc(Cl)cc(Cl)c1
Ki [1]: 0.45 nM | Ki [3]: 1.23 nM | Ki [4]: 60.5 nM | Ki [5]: 1130 nM | Ki [6]: 24.5 nM | Ki [7]: 18.9 nM

C=C[C@H]1CN(CC(=O)O)C(=O)[C@@H]2CCC[C@H]1N2S(=O)(=O)c1cc(Cl)cc(Cl)c1
Ki [1]: 7 to 25 nM

C#CCN1C[C@H](C=C)[C@H]2CCC[C@@H](C1=O)N2S(=O)(=O)c1cc(Cl)cc(Cl)c1
Ki [1]: 49 to 80 nM

C=C[C@H]1CN(CC(=O)OCC)C(=O)[C@@H]2CCC[C@H]1N2S(=O)(=O)c1cc(Cl)cc(Cl)c1
Ki [1]: 7 to 25 nM

C=C[C@H]1CN(Cc2ncccc2F)C(=O)[C@@H]2CCC[C@H]1N2S(=O)(=O)c1cc(Cl)cc(Cl)c1
Ki [1]: 11.8 nM

CC[C@H]1CN(CCOC)C(=O)[C@@H]2CCC[C@H]1N2S(=O)(=O)c1cc(Cl)cc(Cl)c1
IC50 [8]: 8300 nM | growth inhibition (GI) [9]: Dose-dependent effect

C=C[C@@H]1CN(CCN(C)C)C(=O)[C@@H]2CCC[C@H]1N2S(=O)(=O)c1cc(Cl)cc(Cl)c1
Ki [1]: 7 to 25 nM

C=C[C@H]1CN(CCCCOC)C(=O)[C@@H]2CCC[C@H]1N2S(=O)(=O)c1cc(Cl)cc(Cl)c1
Ki [1]: 249 nM

C=C[C@H]1CN(CCOCC)C(=O)[C@@H]2CCC[C@H]1N2S(=O)(=O)c1cc(Cl)cc(Cl)c1
Ki [1]: 21.1 nM

C=C[C@H]1CN(CCNC)C(=O)[C@@H]2CCC[C@H]1N2S(=O)(=O)c1cc(Cl)cc(Cl)c1
Ki [1]: 7 to 25 nM

C=C[C@H]1CN(CCOC)C(=O)[C@@H]2CCC[C@H]1N2S(=O)(=O)c1cc(Cl)cc(Cl)c1
Ki [1]: 18.8 nM

C=C[C@H]1CN(CC(N)=O)C(=O)[C@@H]2CCC[C@H]1N2S(=O)(=O)c1cc(Cl)cc(Cl)c1
Ki [1]: 7 to 25 nM

C=C[C@H]1CN(C)C(=O)[C@@H]2CCC[C@H]1N2S(=O)(=O)c1cc(Cl)cc(Cl)c1
Ki [1]: 49 to 80 nM

C=C[C@H]1CN(CC#N)C(=O)[C@@H]2CCC[C@H]1N2S(=O)(=O)c1cc(Cl)cc(Cl)c1
Ki [1]: 49 to 80 nM

CC[C@H]1CN(Cc2ccccn2)C(=O)[C@@H]2CCC[C@H]1N2S(=O)(=O)c1cc(Cl)cc(Cl)c1
IC50 [10]: 3100 nM | Ki [2]: 40.1 nM | Ki [11]: 98.1 nM | Ki [12]: 598 nM | Ki [13]: 399 nM | Ki [14]: 1810 nM | Activity [8]: Dose-dependent effect | IC50 [8]: 2300 nM | growth inhibition (GI) [9]: Dose-dependent effect

C=C[C@H]1CNC(=O)[C@@H]2CCC[C@H]1N2S(=O)(=O)c1cc(Cl)cc(Cl)c1
Ki [1]: 49 to 80 nM

C=C[C@@H]1CN(CCF)C(=O)[C@@H]2CCC[C@H]1N2S(=O)(=O)c1cc(Cl)cc(Cl)c1
Ki [1]: 49 to 80 nM

C=C[C@H]1CN(Cc2ccco2)C(=O)[C@@H]2CCC[C@H]1N2S(=O)(=O)c1cc(Cl)cc(Cl)c1
Ki [2]: 1490 nM | Ki [11]: 5220 nM | Ki [12]: 6590 nM | Ki [13]: 315 nM | Ki [14]: 1820 nM | Activity [15]: Active | Activity [16]: Active | Activity [17]: Active
